Source: ChEMBL document CHEMBL3632541, “Synthesis, antileishmanial activity and cytotoxicity of 2,3-diaryl- and 2,3,8-trisubstituted imidazo[1,2-a]pyrazines” (Eur J Med Chem, 2015)
Values after ≈ are worked out from the molar mass of the structure shown. Active and inactive are the calls of the source. The calls are words filed in the database; no cut-off is given here.

Key:
[1] = Cytotoxicity against BALB/c mouse peritoneal macrophages assessed as cell viability after 48 hrs by trypan blue dye exclusion method; format: cell-based; details: Peritoneal macrophage cell
[2] = Therapeutic index, ratio of IC50 for BALB/c mouse peritoneal macrophages to IC50 for promastigote form of Leishmania major (MHOM/IL/81/BNI); details: read-out: Ratio IC50
[3] = tested on: Leishmania major; assay: Antileishmanial activity against promastigote form of Leishmania major MHOM/IL/81/BNI after 96 hrs by spectrofluorimetric micromethod; format: functional, organism-based
[4] = Inhibition of Leishmania major CK1.2 using RRKHAAIGpSAYSITA as substrate and [gamma-33P]ATP after 30 mins by scintillation counting
Outline: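 Recombinant His-tagged L. major CK1.2 from E. coli, purified on cobalt beads. Assayed as for the porcine enzyme: CKS peptide substrate, 15 μM [γ-³³P]ATP, 30 min at 30 °C, P81 capture and scintillation counting. Activity as % of the no-inhibitor value.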

[5] = Cytotoxicity against human H460 cells assessed as growth inhibition after 48 hrs by SRB assay method; format: cell-based, NCI-H460
Outline: (§1)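 Cells plated in growth medium and allowed to attach 24 h (37 °C, 5% CO₂). Time-zero plate fixed with TCA. Serial 4-fold dilutions added for 48 h. Cells fixed with cold TCA, stained with 0.2% SRB, dye solubilized in 10 mM Tris pH 10.5, absorbance read at 510 nm. GI50 is 50% absorbance reduction versus solvent controls, by linear regression. K562 counted by Coulter counter instead. 5-FU reference.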

[6] = Cytotoxicity against human M14 cells assessed as growth inhibition after 48 hrs by SRB assay method; format: cell-based; outline: as §1
[7] = Cytotoxicity against human K562 cells assessed as growth inhibition after 48 hrs by Coulter counter cell counting
[8] = Cytotoxicity against human HuTu 80 cells assessed as growth inhibition after 48 hrs by SRB assay method; format: cell-based, HuTu80; outline: as §1
[9] = Cytotoxicity against human MCF7 cells assessed as growth inhibition after 48 hrs by SRB assay method; format: cell-based; outline: as §1
[10] = Inhibition of native porcine brain CK1 delta/epsilon using RRKHAAIGpSAYSITA as substrate and [gamma-33P]ATP after 30 mins by scintillation counting; set-up: species or system Sus scrofa
Outline: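 Native porcine brain CK1δ/ε, in threefold-diluted buffer A (25 mM Mops pH 7.2, 15 mM MgCl₂, 5 mM EGTA, 1 mM DTT, phosphatase inhibitors). 25 μM CKS peptide substrate, 15 μM [γ-³³P]ATP, 30 min at 30 °C. Stopped on P81 paper, washed in 1% phosphoric acid, counted by scintillation. Blank subtracted; activity as % of the no-inhibitor value; DMSO controls.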

[11] = Cytotoxicity against human DU145 cells assessed as growth inhibition after 48 hrs by SRB assay method; format: cell-based, DU-145; outline: as §1
[12] = Therapeutic index, ratio of IC50 for BALB/c mouse 3T3 clone A31 cells to IC50 for promastigote form of Leishmania major (MHOM/IL/81/BNI); format: cell-based; details: read-out: Ratio IC50
[13] = Cytotoxicity against human HT-29 cells assessed as growth inhibition after 48 hrs by SRB assay method; format: cell-based; outline: as §1
[14] = Cytotoxicity against BALB/c mouse 3T3 clone A31 cells after 48 hrs by SRB assay method; format: cell-based; details: A31, 48 h; outline: as §1
[15] = Therapeutic index, ratio of IC50 for BALB/c mouse peritoneal macrophages to IC50 for amastigote form of Leishmania major (MHOM/IL/81/BNI) in BALB/c mouse peritoneal macrophages; details: read-out: Ratio IC50
[16] = tested on: Leishmania amazonensis; assay: Antileishmanial activity against axenic amastigote stage of Leishmania amazonensis MHOM/BR/76/LTB-012 by MTT method; format: functional, organism-based
Outline: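 Axenic amastigotes, grown in MAA/20 medium at 32 ± 1 °C. IC50 by MTT micromethod; compounds from 10 mM DMSO stocks, DMSO ≤1% final.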

[17] = tested on: Leishmania major; assay: Antileishmanial activity against amastigote form of Leishmania major MHOM/IL/81/BNI amastigote in Balb/c mouse peritoneal macrophages after 4 days by May-Grunwald-Giemsa staining-based microscopic analysis; format: functional, organism-based; details: 96 h
Outline: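 Peritoneal macrophages from Balb/c mice, 1.5 10⁵ cell/mL in RPMI 1640 + 15% FBS, left 24 h on glass slides (37 °C, 5% CO₂), then infected 24 h with stationary-phase promastigotes (1.5 × 10⁶/mL). Washed cultures exposed to 100, 10, 1 and 0.1 µM for 4 days. Fixed with methanol, Giemsa-stained. Amastigotes counted in 100 macrophages per duplicate well; IC50 from amastigotes/macrophage. Done twice.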

SMILES	IC50 [1] [µM]	selectivity ratio [2]	IC50 [3] [µM]	IC50 [4] [µM]	GI50 at 48 h [5] [µg/mL]	GI50 at 48 h [6] [µg/mL]	GI50 at 48 h [7] [µg/mL]	GI50 at 48 h [8] [µg/mL]	GI50 at 48 h [9] [µg/mL]	IC50 [10] [µM]	GI50 at 48 h [11] [µg/mL]	selectivity ratio [12]	GI50 at 48 h [13] [µg/mL]	IC50 [14] [µM]	selectivity ratio [15]	Activity [16]	IC50 [17] [µM]
CCOC(=O)c1ccc(-c2c(-c3ccccc3)nc3cnccn23)cc1	49.8	2.9	17.5	> 10	–	–	–	–	–	–	–	–	–	–	–	–	–
O=[N+]([O-])c1ccc(-c2c(-c3ccccc3)nc3cnccn23)cc1	114	4.2	27.6	> 10	–	–	–	–	–	–	–	–	–	–	–	–	–
Ic1c(-c2ccccc2)nc2c(NCCN3CCOCC3)nccn12	31.4	3	10.6	> 10	121 (≈ 269 µM)	179 (≈ 398 µM)	18 (≈ 40.1 µM)	33 (≈ 73.4 µM)	29 (≈ 64.5 µM)	> 10	47 (≈ 105 µM)	22.3	22 (≈ 49 µM)	236	–	–	–
CN(C)c1nccn2c(I)c(-c3ccc(F)cc3)nc12	–	–	> 100	> 10	25 (≈ 65.4 µM)	> 125	> 125	22 (≈ 57.6 µM)	3 (≈ 7.85 µM)	> 10	40 (≈ 105 µM)	–	> 125	99.4	–	–	–
c1ccc(-c2nc3cnccn3c2-c2ccccc2)cc1	41.4	1.6	26.2	> 10	–	–	–	–	–	–	–	–	–	–	–	–	–
CN(C)CCNc1nccn2c(I)c(-c3ccc(F)cc3)nc12	33.8	1.4	24.7	> 10	9 (≈ 21.2 µM)	4 (≈ 9.41 µM)	43 (≈ 101 µM)	6 (≈ 14.1 µM)	5 (≈ 11.8 µM)	> 10	13 (≈ 30.6 µM)	0.8	4 (≈ 9.41 µM)	18.8	–	–	–
c1ccc(-c2nc3cnccn3c2-c2ccncc2)cc1	154	7.7	20.1	1.3	–	–	–	–	–	3.3	–	–	–	–	57	inactive	2.7
COc1ccc(-c2c(-c3ccccc3)nc3cnccn23)cc1	60.2	3.5	17.4	> 10	–	–	–	–	–	–	–	–	–	–	–	–	–
CN(C)CCNc1nccn2c(I)c(-c3ccccc3)nc12	68.6	2.8	24.2	> 10	13 (≈ 31.9 µM)	4 (≈ 9.82 µM)	5 (≈ 12.3 µM)	12 (≈ 29.5 µM)	9 (≈ 22.1 µM)	> 10	20 (≈ 49.1 µM)	1.3	4 (≈ 9.82 µM)	31.9	–	–	–
CN(C)c1nccn2c(I)c(-c3ccccc3)nc12	29.2	4.3	6.8	> 10	47 (≈ 129 µM)	> 125	16 (≈ 43.9 µM)	44 (≈ 121 µM)	3 (≈ 8.24 µM)	> 10	39 (≈ 107 µM)	5.3	38 (≈ 104 µM)	35.7	–	–	–
Clc1cccc(-c2c(-c3ccccc3)nc3cnccn23)c1	51.5	3.5	14.5	–	–	–	–	–	–	–	–	–	–	–	–	–	–
Fc1ccc(-c2nc3c(NCCN4CCOCC4)nccn3c2I)cc1	93.2	33.3	2.8	> 10	> 125	> 125	> 125	73 (≈ 156 µM)	> 125	> 10	> 125	> 95.6	> 125	> 268	466	inactive	0.2
CN(C)c1nccn2c(-c3ccncc3)c(-c3ccccc3)nc12	144	4.6	31.3	0.48	70 (≈ 222 µM)	84 (≈ 266 µM)	48 (≈ 152 µM)	50 (≈ 159 µM)	32 (≈ 101 µM)	2.4	90 (≈ 285 µM)	5	56 (≈ 178 µM)	155	15.3	inactive	9.4
Fc1ccc(-c2nc3c(NCCN4CCOCC4)nccn3c2-c2ccncc2)cc1	40.3	2.4	16.5	0.62	20 (≈ 47.8 µM)	36 (≈ 86 µM)	21 (≈ 50.2 µM)	28 (≈ 66.9 µM)	19 (≈ 45.4 µM)	2.7	39 (≈ 93.2 µM)	2.9	27 (≈ 64.5 µM)	47.8	–	–	–
CN(C)CCNc1nccn2c(-c3ccncc3)c(-c3ccc(F)cc3)nc12	57.8	1.6	35.3	0.52	34 (≈ 90.3 µM)	19 (≈ 50.5 µM)	14 (≈ 37.2 µM)	24 (≈ 63.8 µM)	8 (≈ 21.3 µM)	1.6	52 (≈ 138 µM)	2.9	8 (≈ 21.3 µM)	101	–	–	–
CN(C)c1nccn2c(-c3ccncc3)c(-c3ccc(F)cc3)nc12	42	6.6	6.4	0.99	> 125	> 125	> 125	77 (≈ 231 µM)	52 (≈ 156 µM)	2.1	> 125	> 58.6	> 125	> 375	52.5	inactive	0.8
Clc1cc(Cl)cc(-c2c(-c3ccccc3)nc3cnccn23)c1	35.6	3.4	10.3	> 10	–	–	–	–	–	–	–	–	–	–	–	–	–
c1ccc(-c2nc3c(NCCN4CCOCC4)nccn3c2-c2ccncc2)cc1	51.7	2.2	23.5	2.4	–	–	–	–	–	3.3	–	–	–	–	–	–	–
N=C(N)c1ccc(OCCCCCOc2ccc(C(=N)N)cc2)cc1 [PENTAMIDINE]	153	33.2	4.6	–	–	–	–	–	–	–	–	–	–	–	50.9	–	3
CN(C)CCNc1nccn2c(-c3ccncc3)c(-c3ccccc3)nc12	64.9	0.9	68.8	0.51	40 (≈ 112 µM)	27 (≈ 75.3 µM)	15 (≈ 41.8 µM)	32 (≈ 89.3 µM)	6 (≈ 16.7 µM)	1.6	47 (≈ 131 µM)	1.3	6 (≈ 16.7 µM)	86.5	–	–	–
O=c1[nH]cc(F)c(=O)[nH]1 [FLUOROURACIL]	–	–	–	–	0.3 (≈ 2.31 µM)	0.7 (≈ 5.38 µM)	0.9 (≈ 6.92 µM)	0.4 (≈ 3.08 µM)	0.3 (≈ 2.31 µM)	–	1 (≈ 7.69 µM)	–	0.4 (≈ 3.08 µM)	–	–	–	–
